Data published in ChEMBL document CHEMBL1148387, “DNA-targeted 1,2,4-benzotriazine 1,4-dioxides: potent analogues of the hypoxia-selective cytotoxin tirapazamine” (J Med Chem, 2004).

How the values were obtained:
[1] = Hypoxic cytotoxicity ratio was measured as IC50 aerobic/IC50 hypoxic; type: functional
In short: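 HT-29 cells, SRB proliferation assay with each compound run simultaneously under aerobic and hypoxic conditions; intraexperimental ratio IC50(aerobic)/IC50(hypoxic).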

SCC-7 [2] = test: Concentration required to kill hypoxic mouse SCCVII cells in vitro; type: functional
In short: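 Mouse SCCVII tumour cells exposed to drug for 1 h under hypoxic (anoxic) conditions; clonogenic survival; C10 = concentration reducing plating efficiency to 10% of controls. Values corrected for interexperimental variation in hypoxia using TPZ internal standard: C10(calc) = C10(meas) × [C10(TPZ,mean)/C10(TPZ,meas)].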

SCC-7 [3] = test: Concentration required to kill aerobic mouse SCCVII cells in vitro; type: functional
In short: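 Mouse SCCVII tumour cells exposed to drug for 1 h under aerobic conditions; clonogenic survival read-out; C10 = concentration reducing plating efficiency to 10% of controls (one-log kill).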

[4] = Hypoxic cytotoxicity ratio was measured as C10 aerobic/C10 hypoxic; type: functional
In short: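 Mouse SCCVII cells, 1 h drug exposure under aerobic and hypoxic conditions in the same experiment, clonogenic survival; intraexperimental ratio C10(aerobic)/C10(hypoxic), C10 being the concentration giving 10% plating efficiency of controls.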

HT-29 [5] = test: Concentration required to kill hypoxic HT-29 human colon carcinoma cells in vitro; type: functional, cell-based
In short: (§1)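 HT-29 cells tested simultaneously under oxic and hypoxic conditions in a 96-well SRB proliferation assay; TPZ internal control at front and back of assay (n = 2); 8-methyl-5-nitroquinoline second control confirming strict hypoxia. IC50 pooled from seven independent experiments as interexperimental means (mean ± SEM, n ≥ 2).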

HT-29 [6] = test: Concentration required to kill aerobic HT-29 human colon carcinoma cells in vitro; type: functional, cell-based; in short: as §1

Row | SMILES | Ratio [1] | C10 (SCC-7 [2]) | C10 (SCC-7 [3]) | Ratio [4] | IC50 (HT-29 [5]) | IC50 (HT-29 [6])
1 | O=C(NCCNCCNc1n[n+]([O-])c2ccccc2[n+]1[O-])c1cccc2cc3ccccc3nc12 | 98.6 | 1.16 µM | 56 µM | 48.2 | 79 nM | 7800 nM
2 | Cc1cccc2nc3cccc(C(=O)NCCCN(C)CCCNc4n[n+]([O-])c5ccccc5[n+]4[O-])c3nc12 | 31 | 0.35 µM | 7.4 µM | 21.1 | 18 nM | 560 nM
3 | CN(CCCNC(=O)c1cccc2ccc(-c3ccncc3)nc12)CCCNc1n[n+]([O-])c2ccccc2[n+]1[O-] | 107 | 1.79 µM | 14 µM | 7.8 | 110 nM | 12000 nM
4 | O=C(NCCOCCNc1n[n+]([O-])c2ccccc2[n+]1[O-])c1cccc2cc3ccccc3nc12 | 12.8 | 12.4 µM | 630 µM | 50.8 | 5700 nM | 72500 nM
5 | CN(CCNC(=O)c1cccc2cc3ccccc3nc12)CCNc1n[n+]([O-])c2ccccc2[n+]1[O-] | 87 | 0.93 µM | 400 µM | 431 | 180 nM | 15700 nM
6 | CN(CCCNC(=O)c1cccc2cccnc12)CCCNc1n[n+]([O-])c2ccccc2[n+]1[O-] | 61.2 | 6.5 µM | 90 µM | 13.9 | 590 nM | 36300 nM
7 | CN(CCCNC(=O)c1cccc2nc3ccccc3nc12)CCCNc1n[n+]([O-])c2ccccc2[n+]1[O-] | 4.9 | 1.07 µM | 9.4 µM | 8.8 | 120 nM | 590 nM
8 | Cc1cccc2cc3cccc(C(=O)NCCCN(C)CCCNc4n[n+]([O-])c5ccccc5[n+]4[O-])c3nc12 | 88.4 | 0.18 µM | >30 µM | >167 | 95 nM | 8400 nM
9 | CN(CCCNC(=O)c1cccc2cc3ccccc3nc12)CCCNc1n[n+]([O-])c2ccccc2[n+]1[O-] | 124 | 0.82 µM | 42 µM | 51.5 | 43 nM | 5350 nM
10 | O=C(NCCCNCCCNc1n[n+]([O-])c2ccccc2[n+]1[O-])c1cccc2cc3ccccc3nc12 | 87.5 | 0.51 µM | 6.4 µM | 12.5 | 65 nM | 5700 nM
11 | [O-][n+]1nc(NCCCCCCNc2c3ccccc3nc3ccccc23)[n+]([O-])c2ccccc21 | 39.7 | 0.61 µM | 9.6 µM | 15.7 | 16 nM | 620 nM
12 | Nc1n[n+]([O-])c2ccccc2[n+]1[O-] [TIRAPAZAMINE] | 62 | 10.2 µM | 2644 µM | 258 | 6200 nM | 387000 nM
